CHOP inh: inhibitors of CHOP induction in ER stress response. CHO-K1 CHOP-promoter luciferase, tunicamycin-induced, 15-18 h. inhibition, % at 10 µM. 220,000 compounds, 3.8% hits;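 active = compounds that reduced the stress-induced luciferase reporter signal by more than about 70% of percent inhibition, limit read from the data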;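 also: 0% = tunicamycin plus vehicle and 100% = wells without tunicamycin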
XBP1 UPR activ: activators of adaptive arm of unfolded protein response (XBP1). CHO-XBP1 luciferase reporter, IRE1-XBP1 UPR activation, luminescence; percent of tunicamycin response, DMSO as zero. activation, % at 20 µM. 330,000 compounds, 0.33% hits. AID 463104;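 active = versus positive control, 20 µM dose yields 30% or more activation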;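 also: 100% = tunicamycin at 10 µg/mL and 0% = DMSO only wells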
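incubation = overnight seeding at 37 °C, 6 h compound treatment at 37 °C | assay system = CHO-XBP1 cells stably carrying IRE1-XBP1-driven luciferase reporter | input = 1000 cells per well | detection = luciferase luminescence | dosing = single point, 20 µM final compound, 1% DMSO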
V-ATPase pHluor: alters yeast V-ATPase proton transport; S. cerevisiae, pHLuorin cytosolic pH fluorescence; 350,000 compounds, 0.37% hits; AID 504577; response, % at 10 µM; in the data active = response mostly above about 7.3%, no sharp cut-off; inactive = mostly below about 5.4%; also: actives read high
Tb MetRS inh: Trypanosoma brucei MetRS inhibition | purified T. brucei MetRS, ATP depletion, Kinase-Glo luminescence | inhibition, % at 11.9 µM | 360,000 compounds, 0.4% hits | AID 624268;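 active = inhibition above a per-plate cutoff of the control wells' mean inhibition plus 3 SD, cut at about 5.5% in these data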;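 also: 0% = DMSO wells median and 100% = median of wells with control inhibitor compound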
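Dosing: 11.9 µM single point; system: parasite MetRS enzyme; technique: luminescence of leftover ATP; times: 15 min enzyme-compound preincubation, 2 h reaction, 10 min detection, 25 °C; replicates: each compound tested once; read-out basis: percent inhibition relative to median high and low control wells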
UPR CHOP act: apoptotic UPR (CHOP) activation; 330,000 compounds, 0.34% hits; CHO-CHOP luciferase reporter, luminescence; percent of tunicamycin response over DMSO baseline; activation, % at 10 µM;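 active = at 10 µM dose, activation of 40% or more, normalized to positive control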;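 also: 100% = tunicamycin at 10 µg/mL and 0% = DMSO alone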
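Test system: CHO-CHOP cells, stable luciferase reporter of PERK-eIF2a-CHOP signalling | Quantity: 500 CHO-CHOP cells per well | Buffer or medium: F12 plus 10% serum | Compound dosing: 10 µM single point, 0.5% DMSO | Schedule: 6 h compound treatment, 37 °C | Signal: Luciferase luminescence | Control set: Tunicamycin high control, DMSO low control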
VATPase regulator: yeast V-ATPase proton transport regulation. shares compounds with V-ATPase pHluor. S. cerevisiae pHLuorin cytosolic pH. response, % at 10 µM. 980 compounds, 2% hits. AID 602197; in the data active = response above about 24%;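 also: plate controls were vehicle wells for no effect and positive control wells for full effect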
Starred values were filed as active, the others as inactive; · = not tested or not shown. Only a selection was taken, and hits are over-represented in it overall.

SMILES | CHOP inh | XBP1 UPR activ | V-ATPase pHluor | Tb MetRS inh | UPR CHOP act | VATPase regulator
Cc1ccc(OCc2cc(C(=O)NCC(C)(C)N3CCOCC3)no2)cc1C | · | 0 | 8.2* | -1 | 5 | -7
O=C(CCC(=O)c1ccc(F)cc1)NCc1ccccc1C(F)(F)F | · | 0 | 3 | 0 | 1 | -1
CC(=O)Nc1ccc(S(=O)(=O)Nc2cccc3cccnc23)cc1 | · | 0 | -1 | 0 | -1 | ·
CCN(CC)c1ccc(-n2c(O)c(C=C3N=c4ccccc4=N3)sc2=S)cc1 | 28 | -2 | 0 | 0 | 0 | ·
O=C1CCCc2c1cc(C(=O)NCCCN1CCOCC1)c(=O)n2-c1ccc(Cl)cc1 | 37 | 0 | -3 | -1 | -1 | ·
CC1=C(C(=O)Nc2ccccc2)C(c2cccc([N+](=O)[O-])c2)Nc2nc3ccccc3n21 (stereo not drawn) | 47 | -2 | 17* | 0 | 1 | 1
O=C(NCCCCNC(=O)c1ccc(F)cc1)c1ccc(F)cc1 | · | -4 | 1 | -2 | 0 | 0
CCn1c(O)c(N=NC(=O)c2cccnc2)c2cc(Br)ccc21 | 12 | 3 | 10 | 0 | 0 | ·
C=CCOc1c(Br)cc(CNn2c(C)n[nH]c2=S)cc1OC | · | -7 | -4 | 2 | -3 | ·
O=C(NCC1CCCO1)C(=O)NCC(c1ccco1)N1CCN(c2ccccc2)CC1 (stereo not drawn) | 4 | 0 | 0 | 0 | 1 | ·
Cc1ccc(N2CCN(S(=O)(=O)N3CCCCCC3)CC2)cc1Cl | 37 | -2 | 2 | -1 | -1 | ·
CC(C)(C)c1ccc2c(c1)OC(C(=O)N/N=C\c1ccncc1)CO2 (stereo not drawn) | 11 | 2 | -3 | 0 | 1 | ·
COC(=O)c1nnn(CC(=O)NC(=O)Nc2ccc(F)cc2)c1C(=O)OC | 1 | -1 | 0 | 1 | 3 | ·
CC(=O)N1CCN(C(=O)c2cc(S(=O)(=O)Nc3ccc(S(C)(=O)=O)cc3)ccc2Cl)CC1 | 10 | -1 | -2 | 0 | 2 | ·
Cn1c(SCC(=O)Nc2cccnc2)nnc1-c1ccccc1F | -3 | 0 | 2 | 0 | -1 | ·
O=C1C2CCCN2C(=O)N1CCCCN1CCN(c2cccc(Cl)c2)CC1 (stereo not drawn) | 22 | 0 | 0 | 0 | 3 | ·
NS(=O)(=O)c1ccc(CCNC(=O)CCNC(=O)c2ccco2)cc1 | · | -1 | -4 | 0 | 3 | ·
O=C(C/C(=N/O)c1ccccc1O)C(F)F | 14 | 4 | 26* | 0 | -2 | -2
CCC1(CC)NC(=O)N(CC(=O)OC(C)C(=O)Nc2cc([N+](=O)[O-])ccc2OC)C1=O (stereo not drawn) | · | -6 | 11* | 1 | 0 | 3
CC1CCN(c2nc(-c3ccc(F)cc3)cc(C(F)(F)F)n2)CC1 | 25 | -2 | 8.6* | 0 | 1 | 2
CCN1C(=O)C(CC(=O)Nc2ccc(OC)cc2)N(CCCN2CCN(c3ccc(F)cc3)CC2)C1=S (stereo not drawn) | 54 | 0 | 13* | -1 | -2 | 3
COc1cc(NC(=O)CCn2c(=O)[nH]c3ccsc3c2=O)cc(OC)c1 | -18 | 0 | 7.7* | 0 | -2 | 2
Cc1cc(C)cc(NC(=O)COC(=O)Cn2cnc3c2c(=O)n(C)c(=O)n3C)c1 | · | -3 | 0 | 0 | -1 | ·
COc1cc(CNn2cn[nH]c2=S)ccc1OCC(=O)NC(C)(C)C | · | -2 | 8.9* | -1 | 3 | -3
Cc1ccc(-n2c3c(cc(C(=O)NCCCN4CCOCC4)c2=O)C(=O)CC(C)(C)C3)cc1 | · | -1 | 11* | 0 | 2 | 0
SMILES | CHOP inh | XBP1 UPR activ | V-ATPase pHluor | Tb MetRS inh | UPR CHOP act | VATPase regulator
Nc1nc(NCc2ccco2)nc(N2CCCC2)c1[N+](=O)[O-] | 7 | 3 | 2 | 0 | 0 | ·
CC1=C(C(N)=O)C(c2cccc(O)c2)n2nc(CCCO)nc2N1 (stereo not drawn) | 5 | -1 | 7.2* | 0 | -1 | -2
CC(CN1CCOCC1)OC(=O)Cc1ccc(Cl)cc1 (stereo not drawn) | 5 | -2 | 11* | 0 | 5 | 2
Cc1cc(NC(=O)NC(=O)c2ccccc2)no1 | · | -4 | -3 | -1 | 3 | ·
COc1cccc(C(O)c2nc(/C=C/c3ccc(C(F)(F)F)cc3)cs2)c1 (stereo not drawn) | · | · | · | 0 | · | ·
CCCCNC(=S)N1CCN(CC)CC1 | 15 | -1 | 5 | 0 | 0 | ·
O=c1c2ccccc2sn1-c1ccc(Cl)cc1 | · | · | 0 | 0 | · | -23
COc1ccc(Nc2ncnc3c2cnn3-c2ccccc2)cc1OC | 19 | 3 | 11* | 0 | 4 | 5
O=C1C2CCCCN2C(=O)N1CCN1CCN(c2cccc(Cl)c2)CC1 (stereo not drawn) | · | · | 6.3* | 0 | · | 1
FC(F)(F)c1cc(C(F)(F)F)n2nc(-c3sccc3-n3cccc3)cc2n1 | -20 | -3 | 12* | -1 | -2 | -2
CCCOC(=O)c1ccc(-c2ccc(C=O)o2)cc1 | 1 | 1 | 8.2* | 0 | 4 | 5
COc1ccc(CNC(=S)NCc2ccc(OC)cc2)cc1 | 6 | -4 | 7.1* | -1 | -2 | -1
CCCNC(=S)N1CCN(C)CC1 | 27 | 1 | 8.2* | 0 | 0 | -5
CC1=C(C#N)CCC(=O)N1Cc1c(F)cccc1Cl | 5 | 0 | 9 | -1 | -3 | -3
CCOC(=O)C1=NN(C(C)=O)C2C(=O)N(CC)C(=O)C12 (stereo not drawn) | 7 | 1 | 1 | 0 | -1 | ·
Nc1c(C(=O)CSc2nccn2-c2cccc(F)c2)c(=O)[nH]c(=O)n1C1CC1 | · | -1 | -6 | 0 | -1 | ·
CCc1ccc(C(C(=O)NC2CCCC2)N(C(=O)/C=C/C(=O)Nc2cc(C)on2)c2ccccc2C)cc1 (stereo not drawn) | 33 | 5 | 10* | 0 | 7 | 2
CC(C)C[C@H](NC(=O)OC(C)(C)C)C(=O)N[C@@H](CO)[C@H](O)[C@@H]1C[C@@H]1C(=O)NC1CCCCC1 | · | 1 | 26* | 0 | -1 | 2
O=C(Nc1ccn(Cc2c(F)c(F)cc(F)c2F)n1)c1cccc(Cn2cc([N+](=O)[O-])cn2)c1 | 30 | 0 | 19* | -1 | -1 | 1
Nc1nc(NCc2ccco2)nc(N2CCCCCC2)c1[N+](=O)[O-] | 49 | 3 | 23* | 1 | -2 | 1
Cc1ccc(C)c(OCc2ccc(C(=O)Nc3ccc([N+](=O)[O-])cn3)o2)c1 | · | -3 | 9.9* | 0 | 3 | 5
CCNc1nnc(CCn2nc(C)c(Br)c2C)s1 | -18 | 0 | 18* | -1 | 0 | 1
Cn1cc(S(=O)(=O)NC[C@H]2O[C@@H](n3cnc4c(N)ncnc43)[C@H](O)[C@@H]2O)cn1 | · | 3 | -2 | 0 | 0 | ·

Compound activity from PubChem BioAssay.
